From ChEMBL document CHEMBL3627676, “Modulation of disulfide dual ENKephalinase inhibitors (DENKIs) activity by a transient N-protection for pain alleviation by oral route” (Eur J Med Chem, 2015)
Calls of active or inactive are those of the source.

Key:
Mus musculus [1] = test: Analgesic activity in OF1 mouse assessed as decrease in hindpaw licking at 50 mg/kg ,po administered 150 mins prior to formalin challenge by formalin test; type: functional; design: scale not given: the % may be the effect or the level left
Summary of the method: (§1)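 Male OF1 mice, 25e32 g, 50 mg/kg given orally in ethanol/0.5% methylcellulose in water (1.5/98.5) before formalin. After 30 min adaptation, 20 µL of 5% formalin injected s.c. into the hindpaw. Licking/biting of the injected paw timed by stop-watch during the early phase (0–5 min). Analgesia (%) versus vehicle, n = 6–8 per group.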

Mus musculus [2] = test: Antiallodynic activity in OF1 mouse partial sciatic nerve ligation model assessed as increase in mechanical threshold to pressure at 50 mg/kg, po after 45 mins by von Frey test; type: functional
Summary of the method: (§2)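 PSNL in male OF1 mice (16–18 g): under isoflurane, a tight ligation placed around 33–50% of the right sciatic nerve. 50 mg/kg given by oral gavage in EtOH/0.5% methylcellulose (1.5/98.5). Paw withdrawal threshold (g) measured with von Frey filaments by up-down method before dosing and at 45, 90 and 150 min. n = 5–7 per group.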

Mus musculus [3] = test: Antihyperalgesic activity in OF1 mouse partial sciatic nerve ligation model assessed as increase in […] threshold to thermal stimuli at 50 mg/kg, po measured upto 150 mins by planar test; type: functional, organism-based
Summary of the method: (§3)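 Male OF1 PSNL mice given 50 mg/kg orally in EtOH/0.5% methylcellulose in water (1.5/98.5). Thermal hyperalgesia assessed by plantar test as paw withdrawal to a thermal stimulus, expressed relative to the contralateral paw, at time points up to 150 min.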

Mus musculus [4] = test: Antinociceptive activity in iv dosed OF1 mouse assessed as increase in jump latency by hot plate test; type: functional, organism-based
Summary of the method: (§4)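 Hot plate in male OF1 mice. 10 mg/kg given iv in EtOH/Cremophor/H2O (1/1/8) or EtOH/Tween 80/H2O (1/1/8). Jump latency recorded with a 240 s cut-off over a time course. n = 6 per group.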

Mus musculus [5] = test: Antiallodynic activity in OF1 mouse partial sciatic nerve ligation model assessed as increase in mechanical threshold to pressure at 50 mg/kg, po after 150 mins by von Frey test; type: functional; summary of the method: as §2
Plasma [6] = test: Drug level in Sprague-Dawley rat plasma treated with 1-(1-{2-[(1-Ethoxycarbonyloxy-ethoxycarbonylmethyl)-carbamoyl]-3-phenyl-propyldisulfanylmethyl}-3-methylsulfanyl-propylcarbamoyloxy)-ethyl isobutyrate at 800 uM incubated for 1 to 60 mins by LC/MS analysis; type: ADME, cell-free
Summary of the method: (§5)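 Prodrug at 800 µM final concentration incubated at 37 °C in male Sprague-Dawley rat plasma (heparin lithium; 66 mg protein/mL) for 1, 5, 15, 30 and 60 min. Reaction stopped with absolute EtOH. Parent and metabolites monitored by LC/MS, in triplicate.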

Mus musculus [7] = test: Analgesic activity in OF1 mouse assessed as decrease in hindpaw licking at 50 mg/kg ,po administered 90 mins prior to formalin challenge by formalin test; type: functional; design: scale not given: the % may be the effect or the level left; summary of the method: as §1
Mus musculus [8] = test: Analgesic activity in OF1 mouse assessed as decrease in hindpaw licking at 50 mg/kg ,po administered 210 mins prior to formalin challenge by formalin test relative to control; type: functional, organism-based; summary of the method: as §1
Mus musculus [9] = test: Antiallodynic activity in OF1 mouse partial sciatic nerve ligation model assessed as increase in mechanical threshold to pressure at 50 mg/kg, po after 90 mins by von Frey test; type: functional; summary of the method: as §2
Mus musculus [10] = test: Antihyperalgesic activity in OF1 mouse partial sciatic nerve ligation model assessed as increase in […] threshold to thermal stimuli at 50 mg/kg, po measured at 90 mins by planar test relative to control; type: functional; summary of the method: as §3
Mus musculus [11] = test: Antinociceptive activity in po dosed OF1 mouse assessed as increase in jump latency by hot plate test; type: functional, organism-based
Summary of the method: (§6)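 Hot plate test in male OF1 mice (20–25 g). 150 mg/kg given per os in EtOH/PEG400/H2O (1/4/5). Jump latency recorded by stop-watch, cut-off 240 s, followed over time. Mean ± sem, n = 7–8 per group.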

Mus musculus [12] = test: Antinociceptive activity in OF1 mouse assessed as increase in jump latency at 150 mg/kg, po by hot plate test; type: functional, organism-based; summary of the method: as §6
Mus musculus [13] = test: Analgesic activity in OF1 mouse assessed as decrease in hindpaw licking at 50 mg/kg ,po administered 120 mins prior to formalin challenge by formalin test; type: functional; design: scale not given: the % may be the effect or the level left; summary of the method: as §1
Plasma [14] = test: Prodrug conversion in Sprague-Dawley rat plasma assessed as formation of 1-{1-[2-(Carboxymethyl-carbamoyl)-3-phenyl-propyldisulfanylmethyl]-3-methylsulfanyl-propylcarbamoyloxy}-ethyl isobutyrate at 800 uM incubated for 1 to 60 mins by LC/MS analysis; type: ADME, cell-free; summary of the method: as §5
Plasma [15] = test: Prodrug conversion in Sprague-Dawley rat plasma assessed as formation of (S)-2-((S)-3-(((S)-2-amino-4-(methylthio)butyl)disulfanyl)-2-benzylpropanamido)propanoic acid at 800 uM incubated for 1 to 60 mins by LC/MS analysis; type: ADME, cell-free; summary of the method: as §5
Mus musculus [16] = test: Analgesic activity in OF1 mouse assessed as decrease in hindpaw licking at 50 mg/kg ,po administered 20 mins prior to formalin challenge by formalin test; type: functional; design: scale not given: the % may be the effect or the level left; summary of the method: as §1
Mus musculus [17] = test: Antinociceptive activity in OF1 mouse assessed as increase in jump latency at 10 mg/kg, iv by hot plate test; type: functional, organism-based; summary of the method: as §4
Plasma [18] = test: Prodrug conversion in Sprague-Dawley rat plasma assessed as formation of PL37 at 800 uM incubated for 1 to 60 mins by LC/MS analysis; type: ADME, cell-free; summary of the method: as §5
Mus musculus [19] = test: Analgesic activity in OF1 mouse assessed as decrease in hindpaw licking at 50 mg/kg ,po administered 60 mins prior to formalin challenge by formalin test; type: functional; design: scale not given: the % may be the effect or the level left; summary of the method: as §1
Neprilysin = Neprilysin (Homo sapiens, UniProt P08473); test: Inhibition of recombinant human Neprilysin using Suc-Ala-Ala-Phe-AMC as substrate preincubated for 30 mins followed by substrate addition measured after 30 mins by fluorometry
Aminopeptidase N = Aminopeptidase N (Homo sapiens, UniProt P15144); test: Inhibition of recombinant human Aminopeptidase N using L-Ala-beta-NA as substrate preincubated for 30 mins followed by substrate addition measured after 30 mins by fluorometry
Mus musculus [20] = test: Antiallodynic activity in po dosed OF1 mouse partial sciatic nerve ligation model assessed as increase in mechanical threshold to pressure after 30 mins by von Frey test; type: functional, organism-based
Summary of the method: (§7)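 PSNL mice (male OF1, 16–18 g; partial sciatic ligation of 33–50% under isoflurane). Oral gavage at 12.5, 25 or 50 mg/kg in EtOH/0.5% methylcellulose (1.5/98.5). Von Frey up-down withdrawal thresholds measured on ipsilateral and contralateral paws before dosing and at 30, 60 and 120 min. Kruskal-Wallis with Dunn's test.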

Mus musculus [21] = test: Antiallodynic activity in po dosed OF1 mouse partial sciatic nerve ligation model assessed as increase in mechanical threshold to pressure at 25 mg/kg, po after 60 mins by von Frey test; type: functional; summary of the method: as §7
Mus musculus [22] = test: Antiallodynic activity in po dosed OF1 mouse partial sciatic nerve ligation model assessed as increase in mechanical threshold to pressure at 25 mg/kg, po after 120 mins by von Frey test; type: functional; summary of the method: as §7
Mus musculus [23] = test: Antiallodynic activity in po dosed OF1 mouse partial sciatic nerve ligation model assessed as increase in mechanical threshold to pressure after 120 mins by von Frey test; type: functional, organism-based; summary of the method: as §7
Mus musculus [24] = test: Antiallodynic activity in po dosed OF1 mouse partial sciatic nerve ligation model assessed as increase in mechanical threshold to pressure after 60 mins by von Frey test; type: functional, organism-based; summary of the method: as §7
Mus musculus [25] = test: Antiallodynic activity in OF1 mouse partial sciatic nerve ligation model assessed as increase in mechanical threshold to pressure at 50 mg/kg, po after 45 to 60 mins by von Frey test; type: functional, organism-based
Mus musculus [26] = test: Antiallodynic activity in po dosed OF1 mouse partial sciatic nerve ligation model assessed as increase in mechanical threshold to pressure at 25 mg/kg, po after 30 mins by von Frey test; type: functional; summary of the method: as §7

Sequence of Aminopeptidase N (P15144 whole entry): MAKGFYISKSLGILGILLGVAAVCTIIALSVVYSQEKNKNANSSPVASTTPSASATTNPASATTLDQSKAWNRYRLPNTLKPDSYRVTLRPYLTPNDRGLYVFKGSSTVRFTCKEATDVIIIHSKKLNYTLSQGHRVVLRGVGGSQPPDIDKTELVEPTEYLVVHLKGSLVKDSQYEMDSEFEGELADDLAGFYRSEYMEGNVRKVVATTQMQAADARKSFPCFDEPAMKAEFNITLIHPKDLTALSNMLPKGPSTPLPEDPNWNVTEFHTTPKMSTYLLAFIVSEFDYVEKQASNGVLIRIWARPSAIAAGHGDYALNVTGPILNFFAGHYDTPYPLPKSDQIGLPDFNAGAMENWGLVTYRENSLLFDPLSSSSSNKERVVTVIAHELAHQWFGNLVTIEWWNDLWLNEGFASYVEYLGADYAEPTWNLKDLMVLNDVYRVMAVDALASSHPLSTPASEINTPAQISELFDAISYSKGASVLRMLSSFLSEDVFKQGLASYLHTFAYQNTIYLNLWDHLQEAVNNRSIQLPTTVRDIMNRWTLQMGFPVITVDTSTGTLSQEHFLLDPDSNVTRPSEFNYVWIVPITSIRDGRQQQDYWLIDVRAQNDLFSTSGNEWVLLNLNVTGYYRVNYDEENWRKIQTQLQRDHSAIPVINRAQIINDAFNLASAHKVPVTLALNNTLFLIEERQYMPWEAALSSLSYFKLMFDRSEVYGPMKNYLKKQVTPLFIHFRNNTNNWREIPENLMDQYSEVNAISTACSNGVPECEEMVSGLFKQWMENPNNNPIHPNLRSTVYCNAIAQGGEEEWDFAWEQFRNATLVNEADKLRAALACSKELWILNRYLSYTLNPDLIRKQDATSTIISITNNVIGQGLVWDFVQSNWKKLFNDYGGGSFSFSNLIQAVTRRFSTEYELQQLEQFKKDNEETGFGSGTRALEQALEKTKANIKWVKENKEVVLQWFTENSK
Sequence of Neprilysin (P08473 whole entry): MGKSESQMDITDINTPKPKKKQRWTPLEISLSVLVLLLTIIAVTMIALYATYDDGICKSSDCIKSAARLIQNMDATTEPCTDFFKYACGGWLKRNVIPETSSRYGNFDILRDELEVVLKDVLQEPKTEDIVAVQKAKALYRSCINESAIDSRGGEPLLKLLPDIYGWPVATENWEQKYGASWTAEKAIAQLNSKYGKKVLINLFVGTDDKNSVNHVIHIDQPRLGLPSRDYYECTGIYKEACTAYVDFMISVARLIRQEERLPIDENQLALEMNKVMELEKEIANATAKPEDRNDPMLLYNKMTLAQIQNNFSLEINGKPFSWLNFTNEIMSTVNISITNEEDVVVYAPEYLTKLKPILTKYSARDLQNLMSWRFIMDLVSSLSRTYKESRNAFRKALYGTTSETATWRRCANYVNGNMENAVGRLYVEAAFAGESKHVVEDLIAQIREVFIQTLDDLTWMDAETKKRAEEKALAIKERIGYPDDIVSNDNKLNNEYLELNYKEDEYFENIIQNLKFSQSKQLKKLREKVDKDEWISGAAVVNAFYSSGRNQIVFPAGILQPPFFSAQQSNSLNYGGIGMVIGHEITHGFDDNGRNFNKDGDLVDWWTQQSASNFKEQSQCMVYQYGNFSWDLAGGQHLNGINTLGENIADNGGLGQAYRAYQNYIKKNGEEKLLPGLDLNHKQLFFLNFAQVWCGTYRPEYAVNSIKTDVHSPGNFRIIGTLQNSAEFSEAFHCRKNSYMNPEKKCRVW

| SMILES | Activity (Mus musculus [1]) | Activity (Mus musculus [4]) | Activity (Mus musculus [7]) | Activity (Mus musculus [8]) | Activity (Mus musculus [11]) | also measured |
| --- | --- | --- | --- | --- | --- | --- |
| CSCC[C@@H](CSSC[C@@H](Cc1ccccc1)C(=O)NCC(=O)O)NC(=O)OC(C)OC(=O)C(C)C (some centres undefined) | 31% | inactive | 34% | inactive | inactive | Activity (Mus musculus [2]): 64%; Activity (Mus musculus [3]): Active; Activity (Mus musculus [5]): 18%; Drug metabolism (Plasma [6]): metabolite_detected; Activity (Mus musculus [9]): 56%; Activity (Mus musculus [10]): 100% |
| CC(OC(=O)N[C@@H](CC[S+](C)[O-])CSSC[C@@H](Cc1ccccc1)C(=O)NCC(=O)OCc1ccccc1)OC(=O)C(C)C (some centres undefined) | 38% | inactive | 39% | inactive | inactive | – |
| CSCC[C@@H](CSSC[C@@H](Cc1ccccc1)C(=O)NCC(=O)OCc1ccccc1)NC(=O)OC(C)OC(=O)C(C)C (some centres undefined) | 26% | inactive | 34% | inactive | inactive | – |
| CCOC(=O)OC(C)OC(=O)CNC(=O)[C@@H](CSSC[C@H](CCSC)NC(=O)OC(C)OC(=O)C(C)C)Cc1ccccc1 (some centres undefined) | 30% | – | 32% | inactive | – | Activity (Mus musculus [12]): inactive; Activity (Mus musculus [13]): 31%; Drug metabolism (Plasma [14]): metabolite_detected; Drug metabolism (Plasma [15]): metabolite_detected; Activity (Mus musculus [16]): 25%; Activity (Mus musculus [17]): inactive; Drug metabolism (Plasma [18]): metabolite_notdetected; Activity (Mus musculus [19]): 56% |
| C[S+]([O-])CC[C@H](N)CS (some centres undefined) | – | – | – | – | – | Ki (Neprilysin): > 10 µM |
| CC(OC(=O)N[C@@H](CC[S+](C)[O-])CSSCC1(C(=O)N[C@@H](CC(=O)O)C(=O)O)CCCC1)OC(=O)C(C)C (some centres undefined) | 47% | inactive | 46% | inactive | inactive | – |
| CSCC[C@H](N)CSSC[C@@H](Cc1ccccc1)C(=O)NCC(=O)O | – | – | – | – | Active | Drug metabolism (Plasma [6]): metabolite_detected |
| CCOC(=O)OC(C)OC(=O)CNC(=O)[C@@H](CSSC[C@H](CC[S+](C)[O-])NC(=O)OC(C)OC(=O)C(C)C)Cc1ccccc1 (some centres undefined) | 38% | inactive | 39% | inactive | inactive | – |
| O=C(O)CNC(=O)C(CS)Cc1ccccc1 (centres undefined) [THIORPHAN] | – | – | – | – | – | Ki (Aminopeptidase N): > 10 µM |
| CCOC(=O)OC(C)OC(=O)CNC(=O)[C@@H](CSSC[C@@H](N)CCSC)Cc1ccccc1.O=C(O)/C=C/C(=O)O (some centres undefined) | – | – | – | – | – | Activity (Mus musculus [12]): Active; Activity (Mus musculus [13]): inactive; Activity (Mus musculus [16]): 62%; Activity (Mus musculus [17]): Active; Activity (Mus musculus [19]): 31% |
| CSCC[C@H](N)CSSC[C@@H](Cc1ccccc1)C(=O)NCC(=O)OCc1ccccc1 | – | – | – | – | Active | – |
| C[S+]([O-])CC[C@H](N)CSSC[C@@H](Cc1ccccc1)C(=O)NCC(=O)OCc1ccccc1 (some centres undefined) | – | – | – | – | Active | – |
| C[S+]([O-])CC[C@H](N)CSSC[C@@H](Cc1ccccc1)C(=O)NCC(=O)O (some centres undefined) | – | – | – | – | Active | – |
| O=C(O)C[C@H](NC(=O)C1(CS)CCCC1)C(=O)O | – | – | – | – | – | Ki (Aminopeptidase N): > 10 µM |
| CC(OC(=O)N[C@@H](CC[S+](C)[O-])CSSC[C@@H](Cc1ccccc1)C(=O)NCC(=O)O)OC(=O)C(C)C (some centres undefined) | 38% | inactive | 39% | inactive | inactive | Activity (Mus musculus [20]): Dose-dependent effect; Activity (Mus musculus [21]): 52%; Activity (Mus musculus [22]): 63%; Activity (Mus musculus [23]): Dose-dependent effect; Activity (Mus musculus [24]): Dose-dependent effect; Activity (Mus musculus [25]): Active; Activity (Mus musculus [26]): 40% |
| CCOC(=O)OC(C)OC(=O)CNC(=O)[C@@H](CSSC[C@@H](N)CC[S+](C)[O-])Cc1ccccc1 (some centres undefined) | – | – | – | – | Active | – |
| C[S+]([O-])CC[C@H](N)CSSCC1(C(=O)N[C@@H](CC(=O)O)C(=O)O)CCCC1 (some centres undefined) | – | – | – | – | Active | – |
